Consider 17 molecules from ChEMBL document CHEMBL3244081, “Potential antitumor agents. 31. Quantitative structure-activity relationships for the antileukemic bis(guanylhydrazones)” (1979).

Some results are limits rather than exact numbers.

The subject of experiment [1] is L1210. The experiment can be described thus: Anti-leukemic activity against mouse L1210 cells allografted in ip dosed DBA2 mouse assessed as optimum drug dose required for the effect administered qd for 1 to 4 days. Format: functional.
The nature of experiment [2]: Displacement of ethidium from poly[d(A-T)]-poly[d(A-T)] DNA (unknown origin) by fluorimetric assay. Summed up: (§1)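 Relative binding to the synthetic duplex polymers was measured as fluorimetric displacement of bound ethidium, following the method of the earlier studies. Compounds were made up as 2 mM aqueous stock solutions, either from weighed salts or, where material was scarce, with the concentration set from published UV absorbance data before final dilution.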

Experiment [3] in a line: Binding affinity to DNA (unknown origin) assessed as decrease in velocity of L1210 DNA-dependent DNA polymerase reaction.
In experiment [4] the test system is L1210. The experiment is described as follows: Anti-leukemic activity against mouse L1210 cells allografted in ip dosed DBA2 mouse assessed as increase in host lifespan administered qd for 1 to 4 days. Format: functional.
Experiment [5] is described as follows: Displacement of ethidium from poly[d(G-C)]-poly[d(G-C)] DNA (unknown origin) by fluorimetric assay. A digest of the protocol:
as §1

With `CCC(/C=N/NC(=N)N)=N\NC(=N)N.Cl`, in experiment [1], the log optimum dose was 2. Moreover, the C50 in experiment [2] is 112 µM; in experiment [5], 248 µM. Further, the logIC50 in experiment [3] was 2.87. Besides, the “log(activity)” value in experiment [4] is less than 1.4.
As to `N=C(N)N/N=C/CCC/C=N/NC(=N)N`, the log optimum dose in experiment [1] was 1.87. In addition, the C50 came to 70 µM in experiment [2] and 81 µM in experiment [5]. The logIC50 in experiment [3] is more than 3. For the same molecule, the “log(activity)” value in experiment [4] is reported as less than 1.4.
Regarding `N=C(N)c1ccc(/C=C/c2ccc(C(=N)N)cc2O)cc1` [HYDROXYSTILBAMIDINE], the log optimum dose in experiment [1] is 1.87. Further, the C50 in experiment [2] came to 1.2 µM; in experiment [5] it was 6.7 µM. Also, in experiment [3], the logIC50 stood at 1.6. For the same molecule, the “log(activity)” value in experiment [4] is 1.85.
The corresponding values for `C/C(=N\NC(=N)N)c1ccc(NC(=O)Nc2ccc(/C(C)=N/NC(=N)N)cc2)cc1` are 1.4, 0.43 µM, 1.3 µM, 1.95 and 2.47.
As for `N=C(N)N/N=C/C/C=N/NC(=N)N`, the log optimum dose in experiment [1] was 2.3. For the same molecule, the logIC50 in experiment [3] was more than 3. For the same molecule, the “log(activity)” value in experiment [4] is less than 1.4.
Regarding `CC(/C=N/NC(=N)N)=N\NC(=N)N` [MITOGUAZONE], the log optimum dose in experiment [1] was 1.7. In addition, the C50 is 34 µM in experiment [2] and 128 µM in experiment [5]. Further, the logIC50 in experiment [3] turned out to be 2.85. Also, the “log(activity)” value in experiment [4] worked out at 2.
Turning to `C/C(=N\NC(=N)N)c1cccc(NC(=O)Nc2cccc(/C(C)=N/NC(=N)N)c2)c1`, the log optimum dose in experiment [1] came out at 1.48. Besides, the figures for the C50 in experiment [2] and in experiment [5] were 0.42 µM and 1.6 µM, respectively. For the same molecule, the logIC50 in experiment [3] stood at 1.6. Also, the “log(activity)” value in experiment [4] was found to be 2.1.
For the molecule `CC(=N\NC(=N)N)/C(C)=N/NC(=N)N`, the log optimum dose in experiment [1] is recorded as 2.18. Besides, the C50 worked out at 14 µM in experiment [2] and 51 µM in experiment [5]. The logIC50 in experiment [3] is 2.7. For the same molecule, in experiment [4], the “log(activity)” value is given as less than 1.4.
The corresponding values for `N=C(N)NN=C1C=CC(=NNC(=N)N)C=C1` are 1.88, 22 µM, 200 µM, 2.85 and less than 1.4.
On to `Cl.N=C(N)N/N=C/c1ccc(-c2ccc(/C=N/NC(=N)N)cc2)cc1`, for which, in experiment [1], the log optimum dose is listed as 1.3. Also, the C50 was 0.14 µM in experiment [2] and 1 µM in experiment [5]. In experiment [3], the logIC50 turned out to be 1.6. In experiment [4], the “log(activity)” value is reported as 1.63.
The corresponding values for `CC(/C=N/N(C)C(=N)N)=N\N(C)C(=N)N` are 2.18, 103 µM, 379 µM, more than 3 and less than 1.4.
As for `C/C(=N\NC(=N)N)c1ccc(NC(=N)Nc2ccc(/C(C)=N/NC(=N)N)cc2)cc1`, the log optimum dose in experiment [1] is recorded as 0.7. The C50 in experiment [2] was 0.08 µM; in experiment [5] it was 0.2 µM. For the same molecule, in experiment [3], the logIC50 is 1.6. Moreover, in experiment [4], the “log(activity)” value was 1.82.
Regarding `N=C(N)NCCCCCCCCCCNC(=N)N` [SYNTHALIN], in experiment [1], the log optimum dose amounted to 0.6. The C50 in experiment [2] worked out at 127 µM; in experiment [5], 191 µM. For the same molecule, the logIC50 in experiment [3] was more than 3. Besides, in experiment [4], the “log(activity)” value is on record as 2.11.
Turning to `CNC(=N)N/N=C/C(C)=N/NC(=N)NC`, the log optimum dose in experiment [1] is given as 2.3. Further, the C50 in experiment [2] came to 27 µM; in experiment [5] it was 111 µM. For the same molecule, the logIC50 in experiment [3] was 2.81. Also, the “log(activity)” value in experiment [4] is given as less than 1.4.
Turning to `C/C(=N\NC(=N)N)c1ccc(NC(=S)Nc2ccc(/C(C)=N/NC(=N)N)cc2)cc1`, in experiment [1], the log optimum dose is reported as 1.4. For the same molecule, the C50 in experiment [2] amounted to 1.2 µM; in experiment [5] it was 3.4 µM. Besides, the logIC50 in experiment [3] turned out to be 2.11. In addition, in experiment [4], the “log(activity)” value is listed as 1.97.
Regarding `Cl.N=C(N)N/N=C/c1ccc(/C=N/NC(=N)N)cc1`, in experiment [1], the log optimum dose was 1.6. Moreover, the results for the C50 in experiment [2] and in experiment [5] were 2.9 µM and 7.6 µM, respectively. In addition, in experiment [3], the logIC50 is 1.9. Further, the “log(activity)” value in experiment [4] was 1.84.
As for `N=C(N)N/N=C/c1ccc(NC(=O)Nc2ccc(/C=N/NC(=N)N)cc2)cc1`, the log optimum dose in experiment [1] turned out to be 1.48. Also, the C50 in experiment [2] was 0.3 µM; in experiment [5], 0.69 µM. The logIC50 in experiment [3] was determined as 1.95. Moreover, the “log(activity)” value in experiment [4] is recorded as 2.08.
